Tests used:
[1] = target: T1, E3 ubiquitin-protein ligase Mdm2 (Homo sapiens, UniProt Q00987); assay: Binding affinity to recombinant human MDM2 by using 5-FAM-PMDM6 by fluorescence polarization based assay
[2] = target: T1, E3 ubiquitin-protein ligase Mdm2; assay: Binding affinity to MDM2 (unknown origin)
[3] = Metabolic stability in athymic mouse plasma assessed as intact labeled peptide level at 3.7 MBq, iv after 4 hrs by RP-HPLC; type: ADME, organism-based
Summary of the method: (§1)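 Tumor-free athymic mice were given 131I-labeled peptide via tail vein. Plasma was collected at 2 and 4 h (n = 2 per time) and analysed by RP-HPLC on an RP-18 column with an ethanol/0.05 M sodium acetate pH 5.5 gradient at 1 mL/min; intact fraction taken as percentage of plasma radioactivity.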

[4] = Metabolic stability in athymic mouse plasma assessed as intact labeled peptide level at 3.7 MBq, iv after 2 hrs by RP-HPLC; type: ADME, organism-based; summary of the method: as §1
[5] = Lipophilicity, logD of the compound using n-octanol and phosphate-buffered saline at pH 7.4 by the shake flask method; type: physicochemical
Summary of the method: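 Shake-flask partition of the 125I-labeled peptide between n-octanol and PBS pH 7.4; logD from n = 4.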

T1 sequence (Q00987 whole entry): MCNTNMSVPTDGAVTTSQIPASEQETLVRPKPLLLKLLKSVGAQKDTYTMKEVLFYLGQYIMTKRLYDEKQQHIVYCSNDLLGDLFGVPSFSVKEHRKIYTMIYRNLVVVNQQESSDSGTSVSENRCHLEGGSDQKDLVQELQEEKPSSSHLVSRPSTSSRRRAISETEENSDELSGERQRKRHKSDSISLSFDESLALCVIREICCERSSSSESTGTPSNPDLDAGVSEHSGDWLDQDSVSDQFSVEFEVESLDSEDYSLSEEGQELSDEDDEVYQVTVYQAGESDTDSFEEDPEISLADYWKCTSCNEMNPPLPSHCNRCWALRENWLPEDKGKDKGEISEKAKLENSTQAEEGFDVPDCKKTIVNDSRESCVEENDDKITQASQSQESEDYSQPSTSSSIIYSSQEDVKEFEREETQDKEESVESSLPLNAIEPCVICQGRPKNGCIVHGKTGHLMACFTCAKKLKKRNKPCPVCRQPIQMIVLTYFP

**Q.** Which results are given for `CC(=O)N[C@@H](CCCCN)C(=O)NCCCCCC(=O)N[C@H](C(=O)N[C@@H](CO)C(=O)N[C@@H](Cc1ccccc1)C(=O)N[C@]1(C)CCCCCC/C=C/CCC[C@@](C)(C(=O)N[C@@H](CCC(=O)O)C(=O)N[C@@H](CC(N)=O)C(=O)N[C@@H](Cc2ccccc2)C(N)=O)NC(=O)[C@H](CC(C)C)NC(=O)[C@H](CC(C)C)NC(=O)[C@H](C)NC(=O)[C@H](Cc2c[nH]c3ccccc23)NC(=O)[C@H](Cc2ccc(O)cc2)NC(=O)[C@H](CCC(=O)O)NC1=O)[C@@H](C)O`?
**A.** IC50 [1]: 2.8 nM; Kd [2]: 15.1 nM

**Q.** With `CC(=O)NC(CCCCNC(=O)c1cccc([131I])c1)C(=O)NCCCCCC(=O)N[C@H](C(=O)N[C@@H](CO)C(=O)N[C@@H](Cc1ccccc1)C(=O)N[C@@]1(C)CCCCCC/C=C/CCC[C@@](C)(C(=O)N[C@@H](CCC(=O)O)C(=O)N[C@@H](CC(N)=O)C(=O)N[C@@H](Cc2ccccc2)C(N)=O)NC(=O)[C@H](CC(C)C)NC(=O)[C@H](CC(C)C)NC(=O)[C@H](C)NC(=O)[C@H](Cc2c[nH]c3ccccc23)NC(=O)[C@H](Cc2ccc(O)cc2)NC(=O)[C@H](CCC(=O)O)NC1=O)[C@@H](C)O` (stereo not given in full) as the compound, how does the Stability [3] read?
**A.** 80%

**Q.** What about the Stability [4] of the same compound?
**A.** 68%

**Q.** Which logD [5] does the source give for `CC(=O)NC(CCCCNC(=O)c1cccc(I)c1)C(=O)NCCCCCC(=O)N[C@H](C(=O)N[C@@H](CO)C(=O)N[C@@H](Cc1ccccc1)C(=O)N[C@@]1(C)CCCCCC/C=C/CCC[C@@](C)(C(=O)N[C@@H](CCC(=O)O)C(=O)N[C@@H](CC(N)=O)C(=O)N[C@@H](Cc2ccccc2)C(N)=O)NC(=O)[C@H](CC(C)C)NC(=O)[C@H](CC(C)C)NC(=O)[C@H](C)NC(=O)[C@H](Cc2c[nH]c3ccccc23)NC(=O)[C@H](Cc2ccc(O)cc2)NC(=O)[C@H](CCC(=O)O)NC1=O)[C@@H](C)O` (stereo not given in full) here?
**A.** 1.45

Reference: ChEMBL document CHEMBL5143669, “Stapled peptides as scaffolds for developing radiotracers for intracellular targets: Preliminary evaluation of a radioiodinated MDM2-binding stapled peptide in the SJSA-1 osteosarcoma model” (Bioorg Med Chem Lett, 2022)
